Compound activity (PubChem)
Sampled rows, rich in hits. Any-hit rate of the full collection: about 4.8%.
Efflux pump inh: inhibitors of Candida efflux pumps in yeast, primary screen, S. cerevisiae, Nile Red, multiplex; S. cerevisiae Candida pump triplex; inhibition, % at 10 µM; 330,000 tested, 0.44% active; AID 485275, 2010;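 active = plate passing quality check with inhibition over a set limit, or well fluorescence over plate mean plus 4 SD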;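 note: Nile Red retained in pooled yeast measured as flow cytometry median fluorescence; 0% = buffer negative control and 100% = Enniatin B positive control; higher means more Nile Red kept so more efflux inhibition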
T cruzi inh: inhibitors of intracellular T. cruzi growth, primary screen, luminescence, NIH3T3 host cells. T. cruzi beta-gal in NIH3T3, 90 h. inhibition, % (no concentration beside the values). 300,000 tested, 1.4% active. AID 1885, 2009;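 active = mean inhibition across valid replicates above about 55%, limit read from the data; inconclusive = mean below that limit but half or more replicates reach it; inactive = mean below it, under half of replicates reach it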;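 note: signal also drops with host cell toxicity which is not excluded here; 0% = plate median of DMSO wells and 100% = zero luminescence signal; higher percent means less beta-gal luminescence so fewer parasites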
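Incubation – ≥90 h infection period, 3 h prior cell attachment · System – NIH/3T3 fibroblasts plus reporter T. cruzi · Doses – compound pinned at 50 nL/well, DMSO · Read-out basis – percent inhibition of parasite-derived β-gal signal · Signal – luminescent β-galactosidase signal after 60 min lysis · Also added – 5000 T. cruzi trypomastigotes/well · Medium – Low-serum DMEM with 2% FBS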
CSC inhib: cancer stem cell viability inhibitors, primary screen, luminescence; 300,000 tested, 1.1% active; cancer stem cell-like cells viability; inhibition, % at 7.5 µM; in the data active = inhibition above about 75%; inconclusive = no clear call, values can overlap the other calls; tested in HMLE shEcad cells
Mot1-301 SUMO: yeast Mot1-301 growth rescue at high temperature, primary screen, SUMOylation pathway inhibitor project, S. cerevisiae, ATP luminescence, 38.5C; growth rescue, % at 18.8 µM; S. cerevisiae Mot1-301 growth rescue; percent above DMSO median, 100 means doubled; 320,000 tested, 1% active; AID 2716, 2010;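 active = every valid replicate shows activation above 250% relative to neutral control wells; inactive = the rest, any valid replicate at or below 250%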;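 note: OY570 slx delta 5 strain wells were the positive control but not used for scaling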
WT yeast gro inh: growth inhibition of WT strain, primary screen, mitochondrial fusion inhibitor project, WT and mutant strains, chemical genetic; 190,000 tested, 2.1% active; mitochondrial fusion phenotypic screen; inhibition, % at 10 µM; AID 1362, 2008; in the data active = inhibition above about 58%; tested in S. cerevisiae
Beta apoptosis: inhibitors of cytokine-induced beta cell apoptosis, primary screen, luminescence | 300,000 tested, 0.8% active | INS-1E cytokine-induced death, ATP luminescence, 48 h; percent of positive-control rescue, neutral wells zero | protection from apoptosis, % (concentration not given with the values);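 active = Every replicate reaches about 75%, or at least half do and their mean reaches it too, limit read from the data; inconclusive = At least half of replicates reach the limit but their mean does not; inactive = Under half of replicates reach the limit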;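 note: 0% = cytokine-treated negative control wells and 100% = positive control rescue; higher means more ATP so stronger rescue from cytokine killing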
Numbers without * were called inactive; i = inactive; ? = inconclusive; . = not tested or not shown; + = active, no number.

SMILES	Efflux pump inh	T cruzi inh	CSC inhib	Mot1-301 SUMO	WT yeast gro inh	Beta apoptosis
CC(NC(=O)C1CCN(S(=O)(=O)c2cnc[nH]2)CC1)c1ccccc1 (stereo not given)	0	-13	5	.	-8	-6
COc1ccc2c(c1)NC(C)(C)C=C2C	0	66*	-3	-10	-7	13
CCC1CCCCN1S(=O)(=O)c1ccc(NC(=O)c2nc(S(C)(=O)=O)ncc2Cl)cc1 (stereo not given)	0	40	115*	-30	.	108*
COc1cc2c(cc1OC)C(c1cc(C)ccc1C)CC(=O)N2 (stereo not given)	0	12	-7	-5	.	4
COc1cccc(/C=N/NC(=O)CNC(=O)c2cccs2)c1O	0	3	26	315	.	86*
COc1ccc(CCNC(=S)Nc2cc(C)ccc2C)cc1	0	-10	-11	-1	63*	6
COc1ccc(-c2csc(-c3ccccc3)n2)c(OC)c1	0	-9	11	15	73*	.
Cn1nccc1C(=O)NC1CC(C)(C)Cc2c1cnn2-c1ccc(F)cc1 (stereo not given)	0	-24	-11	-7	.	0
CCN1/C(=C/C(C)=C/c2sc3ccccc3[n+]2CC)Sc2ccccc21	0	45	144*	-42	89	110*
COc1cc2nc(N(CCCN(C)C)C(=O)c3ccc(S(=O)(=O)N(C)C4CCCCC4)cc3)sc2cc1OC	0	50	0	-17	.	.
CCOC(=O)c1c(-c2ccccc2)oc2cc(CN(C)C)c(O)c(CN(C)C)c12	0	34	94*	204	.	-15
CNc1ccccc(-c2ccc3cc4c(cc3n2)OCO4)c1=O	0	3	-10	-4	-1	11
COc1ccccc1NC(=O)C1CCN(C(=O)C2CC(=O)N(c3ccc(C)cc3)C2)CC1 (stereo not given)	0	2	-2	11	.	4
O=C(c1ccccc1)c1ccc(OCCCN2CCCC2)cc1	0	55*	62	+	-4	-4
CC(C)(C)C1CCC(=NNC(=O)c2cc3c(s2)CCCC3)CC1 (stereo not given)	0	-3	-11	542*	-15	-8
COc1cc(OC)c(OC)cc1C#N	0	-4	-21	689*	1	0
CC12CCC(=O)N1C(C(=O)Nc1cc(Cl)ccc1N1CCCC1)CS2 (stereo not given)	0	.	-6	0	.	0
Cc1ccccc1OCC(=O)Nc1cc(S(=O)(=O)N2CCCCC2)ccc1N1CCN(C)CC1	0	58*	-3	-14	3	4
Cc1nc(C(F)(F)F)c(C(=O)N/N=C(\N)c2cccnc2)s1	0	-9	-10	-4	-6	-1
COc1ccccc1NC(=O)CC12CC3CC(CC(Br)(C3)C1)C2	0	6	-25	0	.	-8
C#CCOCCOCCOCCNc1nc(N2CCN(C(=O)CCCCCCCCCCNC(=O)Cn3cc(C[C@@H](C)O)nn3)CC2)nc(N2CCN(C(=O)CCCCCCCCCCNC(=O)[C@H](CCCCN)n3cc(CCCC(=O)O)nn3)CC2)n1	0	.	16	88	.	1
CN(Cc1ccccc1C#N)S(=O)(=O)c1cccs1	0	1	-6	-11	.	.
O=C(CC1CC2CCC1C2)Nc1nc(-c2ccccn2)cs1 (stereo not given)	0	62*	-1	-7	74*	14
Cc1[nH]nc(N)c1-c1ccc(Cl)cc1	0	-6	-12	287*	-6	3
CCOc1ccc(CCNC(=O)c2ccc3ccccc3n2)cc1OCC	1	8	-9	i	.	-4
COc1ccc2nc(N(CCN(C)C)C(=O)c3ccc4c(c3)OCCO4)sc2c1	0	65*	-5	-2	.	-7
COc1cccc(CN(C(=O)Cc2c[nH]c3ccccc23)C(C(=O)NC2CCCCC2)c2cccs2)c1 (stereo not given)	0	55*	6	-10	11	15
COc1cc(CNC(C)C)c(Br)cc1OC1CCCC1	0	1	10	579	-7	.
